Test results reported in ChEMBL document CHEMBL3627638, “Mixed up minor groove binders: Convincing A·T specific compounds to recognize a G·C base pair” (Bioorg Med Chem Lett, 2015).
Active and inactive are the calls of the source. The calls are words filed in the database; no cut-off is given here.

What was measured:
Nucleic Acid [1] = assay: Binding affinity to hairpin oligomer duplex A4T4 DNA (unknown origin) assessed as change in melting temperature at 2:1 drug/DNA ratio by spectrophotometry; format: nucleic-acid assay
Nucleic Acid [2] = assay: Binding affinity to hairpin oligomer duplex A4GT4 DNA (unknown origin) assessed as change in melting temperature at 2:1 drug/DNA ratio by spectrophotometry; format: nucleic-acid assay
Nucleic Acid [3] = assay: Binding affinity to hairpin oligomer duplex A4GCT4 DNA (unknown origin) assessed as change in melting temperature at 2:1 drug/DNA ratio by spectrophotometry; format: nucleic-acid assay
Nucleic Acid [4] = assay: Binding affinity to hairpin oligomer duplex A4T4 DNA (unknown origin) at 4:1 drug/DNA ratio by ESI mass spectrometry; format: nucleic-acid assay; settings: Homo sapiens
Summary of the method: (§1)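 Competition ESI-MS run on a mixture of DNA sequences with a pure GC sequence as non-binding internal standard. Ligand was titrated at 1:1, 2:1 and 4:1 mole ratios to each single sequence (e.g. 10 μM ligand to 5 μM DNA). Relative peak intensities of free DNA and ligand-DNA complexes were compared.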

Nucleic Acid [5] = assay: Binding affinity to hairpin oligomer duplex A4GT4 DNA (unknown origin) at 4:1 drug/DNA ratio by ESI mass spectrometry; format: nucleic-acid assay; settings: Homo sapiens; summary of the method: as §1
Nucleic Acid [6] = assay: Binding affinity to hairpin oligomer duplex A4GCT4 DNA (unknown origin) by ESI mass spectrometry; format: nucleic-acid assay; settings: Homo sapiens
Nucleic Acid [7] = assay: Binding affinity to biotinylated-hairpin oligomer duplex A4GT4 DNA (unknown origin) by surface plasmon resonance method in presence of 0.1 M Na+ ion; format: nucleic-acid assay, Homo sapiens
Summary of the method: (§2)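 SPR sensorgrams recorded for ligand injected over immobilized hairpin DNA at a concentration series: 2, 3, 5, 7, 10 and 15 nM for A4GT4, higher concentrations for A4IT4 and A4T4.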

Nucleic Acid [8] = assay: Binding affinity to biotinylated-hairpin oligomer duplex A4T4 DNA (unknown origin) by surface plasmon resonance method; format: nucleic-acid assay; settings: Homo sapiens; summary of the method: as §2
Nucleic Acid [9] = assay: Binding affinity to biotinylated-hairpin oligomer duplex A4GCT4 DNA (unknown origin) by surface plasmon resonance method; format: nucleic-acid assay; settings: Homo sapiens
Nucleic Acid [10] = assay: Binding affinity to biotinylated-hairpin oligomer duplex A4IT4 DNA (unknown origin) by surface plasmon resonance method; format: nucleic-acid assay, Homo sapiens; summary of the method: as §2
Nucleic Acid [11] = assay: Binding affinity to hairpin oligomer duplex A4GT4 DNA (unknown origin) by circular dichroism method; format: nucleic-acid assay; settings: Homo sapiens
Summary of the method: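 Ligand titrated incrementally into the DNA, with CD spectra followed in the DNA region (230 to 290 nm).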

DNA [12] = assay: Binding affinity to AATTCAATT-AATTGAATT DNA fragment (unknown origin) by DNaseI footprinting analysis; format: nucleic-acid assay; settings: Homo sapiens
DNA [13] = assay: Binding affinity to AATTGCAATT-AATTGCAATT DNA fragment (unknown origin) by DNaseI footprinting analysis; format: nucleic-acid assay; settings: Homo sapiens
DNA [14] = assay: Binding affinity to A4CT4-A4GT4 DNA fragment (unknown origin) by DNaseI footprinting analysis; format: nucleic-acid assay; settings: Homo sapiens

ΔTm (Nucleic Acid [1]) [°C] | ΔTm (Nucleic Acid [2]) [°C] | ΔTm (Nucleic Acid [3]) [°C] | Activity (Nucleic Acid [4]) | Activity (Nucleic Acid [5]) | Activity (Nucleic Acid [6]) | Kd (Nucleic Acid [7]) [nM] | Activity (Nucleic Acid [8]) | Activity (Nucleic Acid [9]) | Kd (Nucleic Acid [10]) [nM] | Activity (Nucleic Acid [11]) | Activity (DNA [12]) | Activity (DNA [13]) | Activity (DNA [14]) | Structure (SMILES)
14 | 19 | 6 | – | – | – | – | – | – | – | – | – | – | – | CN1CCN(c2ccc3nc(-c4ccc(OCc5cccc(COc6ccc(-c7nc8ccc(N9CCN(C)CC9)cc8[nH]7)cc6)n5)cc4)[nH]c3c2)CC1
24 | 19 | 5 | Active | Active | inactive | – | – | – | – | – | – | – | – | N=C(N)c1ccc2nc(-c3ccc(-c4cccc(-c5ccc(-c6nc7ccc(C(=N)N)cc7[nH]6)cc5)n4)cc3)[nH]c2c1
15 | 22 | 8 | – | Active | inactive | 0.015 | Active | inactive | 1.2 | Active | Active | inactive | Active | N=C(N)c1ccc2nc(-c3ccc(OCc4cccc(COc5ccc(-c6nc7ccc(C(=N)N)cc7[nH]6)cc5)n4)cc3)[nH]c2c1
21 | 17 | < 1 | Active | Active | inactive | – | – | – | – | – | Active | Active | Active | N=C(N)c1ccc2nc(-c3ccc(OCc4cccc(COc5ccc(-c6nc7ccc(C(=N)N)cc7[nH]6)cc5)c4)cc3)[nH]c2c1
